According to ChEMBL document CHEMBL1133744, “Synthesis and biological evaluation of bombesin constrained analogues” (J Med Chem, 2000):
pEC50, pKi: −log10 of the molar value.

Tests used:
[1] = molecular target: Gastrin-releasing peptide receptor (Rattus norvegicus, UniProt P52500); assay: In vitro binding affinity against bombesin / GRP receptors on rat pancreatic acini.
Outline: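 Male Wistar rat dispersed pancreatic acini (about 1 mg/mL protein) incubated 60 min at 37 °C with 20 pM (3-[125I]iodotyrosyl15)GRP and varying analogue; pellet centrifuged at 10000g, washed twice, counted. Nonspecific binding with 10 μM unlabeled BN. Specific binding as %, mean ± SD of three experiments in duplicate.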

[2] = Binding affinity against BN (bombesin) / GRP receptors in Swiss 3T3 cells; assay type: cell-based, Mus musculus
Outline: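 Intact Swiss 3T3 cells (seeded 10⁵/well, 24 h in serum-free medium with 0.2% BSA) incubated 1 h at 22 °C in DMEM/0.2% BSA with 20 pM (3-[125I]iodotyrosyl15)GRP and varying compound; washed with cold PBS/0.2% BSA, NaOH-solubilized, radioactivity counted. Nonspecific binding with 10 μM BN. Duplicates, at least three separate trials.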

Rattus norvegicus = species: Rattus norvegicus; assay: Compound was tested for stimulating amylase secretion on rat pancreatic acini.; assay type: functional, organism-based
Outline: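 Dispersed pancreatic acini from male Wistar rats (200-300 g), about 1 mg protein/mL, incubated 30 min at 37 °C in HEPES pH 7.4 buffer with 1% BSA; amylase by Phadebas method, expressed as % of maximal BN response. Antagonism: varying analogue with 1 nM BN. Duplicate incubations.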

[3] = Compound was tested for stimulating [3H]-thymidine accumulation in Swiss 3T3 cells.; assay type: functional, cell-based; conditions: Mus musculus, NIH3T3, 24 h
Outline: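 Swiss 3T3 cells seeded 10⁵/well, 24 h in medium with 0.2% BSA without serum, then 24 h in DMEM/0.2% BSA; treated 24 h at 37 °C with varying analogue alone or with 10^-7 M BN, then 0.5 μCi [3H]thymidine for 2 h; TCA-precipitable radioactivity after NaOH solubilization. Agonism tested up to 10^-6 M.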

Gastrin-releasing peptide receptor, sequence (P52500 whole entry): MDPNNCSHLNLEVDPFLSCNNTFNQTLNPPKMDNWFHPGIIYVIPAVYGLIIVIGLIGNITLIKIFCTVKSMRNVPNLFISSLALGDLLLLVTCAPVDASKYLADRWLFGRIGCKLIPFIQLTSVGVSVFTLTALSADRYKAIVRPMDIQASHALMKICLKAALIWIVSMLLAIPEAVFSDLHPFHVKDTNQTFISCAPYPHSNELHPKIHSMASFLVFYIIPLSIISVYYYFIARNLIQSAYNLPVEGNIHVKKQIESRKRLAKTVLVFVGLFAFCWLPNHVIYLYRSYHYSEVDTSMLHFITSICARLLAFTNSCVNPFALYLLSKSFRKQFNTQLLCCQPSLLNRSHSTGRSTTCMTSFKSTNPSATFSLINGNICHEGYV

SMILES	pKi [1]	pEC50 (Rattus norvegicus)	pEC50 [3]	pKi [2]
CC(C)C[C@H](NC(=O)[C@H](CC(C)C)NC(=O)[C@H](Cc1cnc[nH]1)NC(=O)c1cccc(NC(=O)[C@H](C)NC(=O)[C@H](Cc2c[nH]c3ccccc23)NC(=O)[C@H](CCC(N)=O)NC(=O)[C@H](N)Cc2ccccc2)c1)C(N)=O	6.52	–	–	–
CCCCC(O)[C@@H](CC(C)C)NC(=O)[C@H](Cc1c[nH]cn1)NC(=O)CN1CCCC[C@H](NC(=O)[C@H](C)NC(=O)[C@H](Cc2c[nH]c3ccccc23)NC(=O)[C@H](CCC(N)=O)NC(=O)[C@H](N)Cc2ccccc2)C1=O (some centres undefined)	8.05	–	–	8.70
CC(C)C[C@H](NC(=O)[C@H](CC(C)C)NC(=O)[C@H](Cc1c[nH]cn1)NC(=O)CNC(=O)[C@@H](NC(=O)[C@H](C)NC(=O)[C@H](Cc1c[nH]c2ccccc12)NC(=O)[C@H](CCC(N)=O)NC(=O)C(N)Cc1ccccc1)C(C)C)C(N)=O (stereo in doubt) [listing 1 of 3 here]	–	10.52	10.10	–
CC(C)C[C@H](NC(=O)[C@H](CC(C)C)NC(=O)[C@H](Cc1cnc[nH]1)NC(=O)c1ccc(NC(=O)[C@H](C)NC(=O)[C@H](Cc2c[nH]c3ccccc23)NC(=O)[C@H](CCC(N)=O)NC(=O)[C@H](N)Cc2ccccc2)cc1)C(N)=O	5.65	–	–	–
CC(C)C[C@H](NC(=O)[C@H](CC(C)C)NC(=O)[C@H](Cc1cnc[nH]1)NC(=O)CN1CC[C@H](NC(=O)[C@H](C)NC(=O)[C@H](Cc2c[nH]c3ccccc23)NC(=O)[C@H](CCC(N)=O)NC(=O)[C@H](N)Cc2ccccc2)C1=O)C(N)=O	6.65	–	–	–
CC(C)C[C@H](NC(=O)[C@H](CC(C)C)NC(=O)[C@H](Cc1c[nH]cn1)NC(=O)CN1C(=O)[C@@H](NC(=O)[C@H](C)NC(=O)[C@H](Cc2c[nH]c3ccccc23)NC(=O)[C@H](CCC(N)=O)NC(=O)[C@H](N)Cc2ccccc2)N=C(c2ccccc2)c2ccccc21)C(N)=O	6.30	–	–	–
CC(C)C[C@H](NC(=O)[C@H](CC(C)C)NC(=O)[C@H](Cc1cnc[nH]1)NC(=O)c1ccccc1NC(=O)[C@H](C)NC(=O)[C@H](Cc1c[nH]c2ccccc12)NC(=O)[C@H](CCC(N)=O)NC(=O)[C@H](N)Cc1ccccc1)C(N)=O	6.19	–	–	–
CC(C)C[C@@H](NC(=O)[C@H](Cc1c[nH]cn1)NC(=O)CN1CCCC[C@H](NC(=O)[C@H](C)NC(=O)[C@H](Cc2c[nH]c3ccccc23)NC(=O)[C@H](CCC(N)=O)NC(=O)CCc2ccc(O)cc2)C1=O)C(=O)NO	7.89	–	–	7.96
CC(C)C[C@H](NC(=O)[C@H](CC(C)C)NC(=O)[C@H](Cc1c[nH]cn1)NC(=O)CNC(=O)[C@@H](NC(=O)[C@H](C)NC(=O)[C@H](Cc1c[nH]c2ccccc12)NC(=O)[C@H](CCC(N)=O)NC(=O)C(N)Cc1ccccc1)C(C)C)C(N)=O (stereo in doubt) [listing 3 of 3 here]	–	–	–	8.20
CC(C)C[C@@H](NC(=O)[C@H](Cc1c[nH]cn1)NC(=O)CN1CCCC[C@H](NC(=O)[C@H](C)NC(=O)[C@H](Cc2c[nH]c3ccccc23)NC(=O)[C@H](CCC(N)=O)NC(=O)[C@H](N)Cc2ccccc2)C1=O)C(=O)NO	6.90	–	–	7.28

Second part, led by results:

pKi [1]	pEC50 (Rattus norvegicus)	pEC50 [3]	SMILES	pKi [2]
8.42	–	–	CCCCC(O)[C@@H](CC(C)C)NC(=O)[C@H](Cc1c[nH]cn1)NC(=O)CN1CCCC[C@H](NC(=O)[C@H](C)NC(=O)[C@H](Cc2c[nH]c3ccccc23)NC(=O)[C@H](CCC(N)=O)NC(=O)CCc2ccc(O)cc2)C1=O (some centres undefined)	9.10
8.51	–	–	COC(=O)[C@H](CC(C)C)NC(=O)[C@H](Cc1c[nH]cn1)NC(=O)CN1CCCC[C@H](NC(=O)[C@H](C)NC(=O)[C@H](Cc2c[nH]c3ccccc23)NC(=O)[C@H](CCC(N)=O)NC(=O)CCc2ccc(O)cc2)C1=O	8.92
8.49	–	–	CC(C)C[C@H](NC(=O)[C@H](CC(C)C)NC(=O)[C@H](Cc1c[nH]cn1)NC(=O)CNC(=O)[C@@H](NC(=O)[C@H](C)NC(=O)[C@H](Cc1c[nH]c2ccccc12)NC(=O)[C@H](CCC(N)=O)NC(=O)C(N)Cc1ccccc1)C(C)C)C(N)=O (stereo in doubt) [listing 2 of 3 here]	–
8.28	–	–	COC(=O)[C@H](CC(C)C)NC(=O)[C@H](Cc1c[nH]cn1)NC(=O)CN1CCCC[C@H](NC(=O)[C@H](C)NC(=O)[C@H](Cc2c[nH]c3ccccc23)NC(=O)[C@H](CCC(N)=O)NC(=O)[C@H](N)Cc2ccccc2)C1=O	8.70
8.74	10.30	9.70	CC(C)C[C@H](NC(=O)[C@H](CC(C)C)NC(=O)[C@H](Cc1c[nH]cn1)NC(=O)CN1CCCC[C@H](NC(=O)[C@H](C)NC(=O)[C@H](Cc2c[nH]c3ccccc23)NC(=O)[C@H](CCC(N)=O)NC(=O)CCc2ccc(O)cc2)C1=O)C(N)=O	8.70
8.77	9.66	10.70	CC(C)C[C@H](NC(=O)[C@H](CC(C)C)NC(=O)[C@H](Cc1c[nH]cn1)NC(=O)CN1CCCC[C@H](NC(=O)[C@H](C)NC(=O)[C@H](Cc2c[nH]c3ccccc23)NC(=O)[C@H](CCC(N)=O)NC(=O)[C@H](N)Cc2ccccc2)C1=O)C(N)=O	9.00
